Assay results published in ChEMBL document CHEMBL2311400, “Synthesis and biological evaluation of 4-(aminomethyl)-1-hydroxypyrazole analogues of muscimol as γ-aminobutyric acid(a) receptor agonists” (J Med Chem, 2013).
Active and inactive are the calls of the source. The calls are words filed in the database; no cut-off is given here.

Legend:
[1] = Displacement of [3H]muscimol from GABAA receptor in rat synaptic membrane after 60 mins by scintillation counting analysis; type: cell membranes
Procedure, shortened: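 Membranes from cortex and central hemispheres of male SPRD rat brains, washed repeatedly in 50 mM Tris-HCl pH 7.4. 70–80 μg protein per well incubated with [3H]muscimol. Separated by GF/C filtration with ice-cold buffer washes; bound radioactivity counted by scintillation. Nonspecific binding defined with 1.0 mM GABA.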

[2] = molecular target: T1, GABA-A receptor; alpha-1/beta-2/gamma-2 (Homo sapiens) (UniProt P14867+P47870+P18507); assay: Agonist activity at human GABAA alpha1beta2gamma2S receptor expressed in HEK293 cells at up to 300 uM by patch clamp electrophysiology assay; type: cell-based
[3] = molecular target: T2, Gamma-aminobutyric acid receptor subunit rho-1 (Homo sapiens, UniProt P24046); assay: Agonist activity at human GABAA rho1 receptor expressed in HEK293 cells at up to 300 uM by patch clamp electrophysiology assay; type: cell-based
T2 sequence (P24046 whole entry): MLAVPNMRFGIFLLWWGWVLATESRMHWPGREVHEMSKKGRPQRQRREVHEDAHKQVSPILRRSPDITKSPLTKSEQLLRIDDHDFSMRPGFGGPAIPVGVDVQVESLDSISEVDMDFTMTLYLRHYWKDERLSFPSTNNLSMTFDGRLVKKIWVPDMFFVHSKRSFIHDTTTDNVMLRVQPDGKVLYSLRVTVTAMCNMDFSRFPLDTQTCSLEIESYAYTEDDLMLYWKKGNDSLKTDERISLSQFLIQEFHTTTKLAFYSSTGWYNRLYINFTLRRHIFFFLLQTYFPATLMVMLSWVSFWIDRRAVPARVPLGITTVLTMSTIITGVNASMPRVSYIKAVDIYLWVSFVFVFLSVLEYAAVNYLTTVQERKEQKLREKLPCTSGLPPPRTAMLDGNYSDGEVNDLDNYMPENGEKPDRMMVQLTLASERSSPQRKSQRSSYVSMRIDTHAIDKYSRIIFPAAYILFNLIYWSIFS

[4] = molecular target: T1, GABA-A receptor; alpha-1/beta-2/gamma-2 (Homo sapiens); assay: Agonist activity at human GABAA alpha1beta2gamma2S receptor expressed in HEK293 cells by patch clamp electrophysiology assay relative to GABA; type: cell-based
[5] = molecular target: T2, Gamma-aminobutyric acid receptor subunit rho-1; assay: Agonist activity at human GABAA rho1 receptor expressed in HEK293 cells by patch clamp electrophysiology assay; type: cell-based
Procedure, shortened: (§1)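 Human ρ1 (pCDNA3) co-transfected with a GFP plasmid into HEK 293 cells. Whole-cell voltage clamp at −60 mV, 40–72 h after transfection, room temperature (20–22 °C). Extracellular solution pH 7.35; intrapipette solution with KCl 140 mM, EGTA 10 mM, MgATP 2 mM, pH 7.3.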

[6] = molecular target: T3, GABA A receptor alpha-3/beta-2/gamma-2 (Homo sapiens, UniProt P18507+P34903+P47870); assay: Agonist activity at human GABAA alpha3beta2gamma2S receptor expressed in TSA201 cells after 1 min by FLIPR assay; type: cell-based
T3 sequence (P47870 whole entry): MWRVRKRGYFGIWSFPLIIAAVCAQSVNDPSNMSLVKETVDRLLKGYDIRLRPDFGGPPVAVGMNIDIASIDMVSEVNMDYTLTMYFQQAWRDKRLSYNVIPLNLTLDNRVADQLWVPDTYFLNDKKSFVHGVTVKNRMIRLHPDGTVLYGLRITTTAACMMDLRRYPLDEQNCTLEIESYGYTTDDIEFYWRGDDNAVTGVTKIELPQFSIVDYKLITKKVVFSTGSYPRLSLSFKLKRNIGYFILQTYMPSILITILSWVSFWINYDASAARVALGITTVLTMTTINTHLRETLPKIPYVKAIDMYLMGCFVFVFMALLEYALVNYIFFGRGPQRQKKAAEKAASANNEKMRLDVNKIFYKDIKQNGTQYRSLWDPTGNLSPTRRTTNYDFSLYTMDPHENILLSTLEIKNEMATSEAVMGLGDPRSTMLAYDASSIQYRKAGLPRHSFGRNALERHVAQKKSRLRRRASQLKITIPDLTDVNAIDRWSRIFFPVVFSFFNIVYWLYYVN
T3 sequence (P18507 whole entry): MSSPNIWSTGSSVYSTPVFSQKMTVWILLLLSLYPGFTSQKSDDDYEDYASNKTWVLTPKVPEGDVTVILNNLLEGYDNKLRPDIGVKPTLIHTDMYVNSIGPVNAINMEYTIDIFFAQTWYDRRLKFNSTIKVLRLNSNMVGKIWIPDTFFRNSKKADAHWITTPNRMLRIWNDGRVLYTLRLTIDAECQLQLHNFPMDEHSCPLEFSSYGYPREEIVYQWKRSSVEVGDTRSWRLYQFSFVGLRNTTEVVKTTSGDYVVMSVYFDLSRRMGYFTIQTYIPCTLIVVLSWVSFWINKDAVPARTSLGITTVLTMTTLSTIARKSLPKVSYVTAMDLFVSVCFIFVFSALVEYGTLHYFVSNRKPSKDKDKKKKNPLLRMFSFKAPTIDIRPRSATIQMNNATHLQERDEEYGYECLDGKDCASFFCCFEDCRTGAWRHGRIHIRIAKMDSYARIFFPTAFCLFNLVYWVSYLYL
T3 sequence (P34903 whole entry): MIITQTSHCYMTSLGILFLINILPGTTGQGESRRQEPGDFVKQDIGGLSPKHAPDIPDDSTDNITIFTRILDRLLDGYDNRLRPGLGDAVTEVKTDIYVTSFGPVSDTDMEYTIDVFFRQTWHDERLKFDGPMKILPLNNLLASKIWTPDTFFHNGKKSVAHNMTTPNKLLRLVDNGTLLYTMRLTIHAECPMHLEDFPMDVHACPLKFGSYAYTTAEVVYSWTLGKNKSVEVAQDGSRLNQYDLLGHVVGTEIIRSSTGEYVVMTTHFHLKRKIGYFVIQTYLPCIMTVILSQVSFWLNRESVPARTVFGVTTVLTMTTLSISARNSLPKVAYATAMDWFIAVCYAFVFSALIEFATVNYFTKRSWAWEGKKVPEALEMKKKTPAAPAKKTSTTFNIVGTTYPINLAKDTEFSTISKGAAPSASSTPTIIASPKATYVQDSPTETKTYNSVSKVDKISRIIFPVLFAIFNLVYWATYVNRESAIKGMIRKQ
Procedure, shortened: (§2)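 tsA201 cells transfected with 1 μg α (1, 2, 3 or 5), 1 μg β2 and 3 μg γ2S cDNA (Polyfect). Cells replated onto poly-D-lysine plates and assayed 16–24 h later. Loaded with FMP blue dye in Krebs buffer pH 7.4 for 30 min at 37 °C.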

[7] = molecular target: T1, GABA-A receptor; alpha-1/beta-2/gamma-2 (Homo sapiens); assay: Agonist activity at human GABAA alpha1beta2gamma2S receptor expressed in TSA201 cells after 1 min by FLIPR assay relative to GABA; type: cell-based
Procedure, shortened: as §2, with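 “°C. Fluorescence (ex 530/em 560 nm) read before and up to 1 min after agonist addition. ΔFU concentration-response curves; duplicate, ≥3 experiments.” for “°C.”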

[8] = molecular target: T4, GABA-A receptor; alpha-1/beta-2/gamma-2 (Homo sapiens, UniProt P14867+P18507+P47870); assay: Agonist activity at human GABAA alpha1beta2gamma2S receptor expressed in TSA201 cells after 1 min by FLIPR assay; type: cell-based; procedure, shortened: as §2
T4 sequence (P14867 whole entry): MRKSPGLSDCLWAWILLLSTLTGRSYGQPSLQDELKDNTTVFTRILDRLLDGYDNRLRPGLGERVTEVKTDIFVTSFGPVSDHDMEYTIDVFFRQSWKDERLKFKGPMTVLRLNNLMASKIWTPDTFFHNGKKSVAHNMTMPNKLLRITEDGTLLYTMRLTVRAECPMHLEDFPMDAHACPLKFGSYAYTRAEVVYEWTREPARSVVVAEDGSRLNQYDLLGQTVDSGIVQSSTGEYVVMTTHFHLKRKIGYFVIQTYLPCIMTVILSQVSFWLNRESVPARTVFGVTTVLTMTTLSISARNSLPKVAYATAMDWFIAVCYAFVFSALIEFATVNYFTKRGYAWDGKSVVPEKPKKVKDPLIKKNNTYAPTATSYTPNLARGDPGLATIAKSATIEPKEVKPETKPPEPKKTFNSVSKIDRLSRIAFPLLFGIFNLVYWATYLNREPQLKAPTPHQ
T4 sequence (P47870 whole entry): T3 sequence (P47870 whole entry)
T4 sequence (P18507 whole entry): T3 sequence (P18507 whole entry)

[9] = Agonist activity at human GABAA alpha5beta2gamma2S receptor expressed in TSA201 cells after 1 min by FLIPR assay; type: cell-based; conditions: tsA201, 1 min
TSA201 = assay: Agonist activity at human GABAA alpha5beta2gamma2S receptor expressed in TSA201 cells after 1 min by FLIPR assay relative to GABA; type: cell-based
Procedure, shortened: as §2, with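 “°C. Fluorescence (ex 530/em 560 nm) read before and up to 1 min after agonist addition. ΔFU concentration-response curves; duplicate, ≥3 experiments.” for “°C.”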

[10] = molecular target: T2, Gamma-aminobutyric acid receptor subunit rho-1; assay: Agonist activity at human GABAA rho1 receptor expressed in TSA201 cells after 1 min by FLIPR assay; type: cell-based
Procedure, shortened: (§3)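 tsA201 cells transfected with 5 μg human ρ1 cDNA, then plated on poly-D-lysine plates for 16–24 h. Loaded with FLIPR membrane potential blue dye in Krebs buffer (pH 7.4), 30 min at 37 °C. Emission at 560 nm (excitation 530 nm) recorded before and up to 1 min after agonist addition. Curves fitted from ΔFU; duplicate, at least three times.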

[11] = molecular target: T2, Gamma-aminobutyric acid receptor subunit rho-1; assay: Agonist activity at human GABAA rho1 receptor expressed in HEK293 cells by patch clamp electrophysiology assay relative to GABA; type: cell-based; procedure, shortened: as §1
[12] = molecular target: T4, GABA-A receptor; alpha-1/beta-2/gamma-2; assay: Agonist activity at human GABAA alpha1beta2gamma2S receptor expressed in HEK293 cells by patch clamp electrophysiology assay; type: cell-based
[13] = molecular target: GABA A receptor alpha-2/beta-2/gamma-2 (Homo sapiens) (UniProt P47870+P18507+P47869); assay: Agonist activity at human GABAA alpha2beta2gamma2S receptor expressed in TSA201 cells after 1 min by FLIPR assay relative to GABA; type: cell-based
Procedure, shortened: as §2, with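 “°C. Fluorescence (ex 530/em 560 nm) read before and up to 1 min after agonist addition. ΔFU concentration-response curves; duplicate, ≥3 experiments.” for “°C.”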

[14] = molecular target: T5, GABA A receptor alpha-2/beta-2/gamma-2 (Homo sapiens, UniProt P18507+P47869+P47870); assay: Agonist activity at human GABAA alpha2beta2gamma2S receptor expressed in TSA201 cells after 1 min by FLIPR assay; type: cell-based; procedure, shortened: as §2
T5 sequence (P47870 whole entry): T3 sequence (P47870 whole entry)
T5 sequence (P18507 whole entry): T3 sequence (P18507 whole entry)
T5 sequence (P47869 whole entry): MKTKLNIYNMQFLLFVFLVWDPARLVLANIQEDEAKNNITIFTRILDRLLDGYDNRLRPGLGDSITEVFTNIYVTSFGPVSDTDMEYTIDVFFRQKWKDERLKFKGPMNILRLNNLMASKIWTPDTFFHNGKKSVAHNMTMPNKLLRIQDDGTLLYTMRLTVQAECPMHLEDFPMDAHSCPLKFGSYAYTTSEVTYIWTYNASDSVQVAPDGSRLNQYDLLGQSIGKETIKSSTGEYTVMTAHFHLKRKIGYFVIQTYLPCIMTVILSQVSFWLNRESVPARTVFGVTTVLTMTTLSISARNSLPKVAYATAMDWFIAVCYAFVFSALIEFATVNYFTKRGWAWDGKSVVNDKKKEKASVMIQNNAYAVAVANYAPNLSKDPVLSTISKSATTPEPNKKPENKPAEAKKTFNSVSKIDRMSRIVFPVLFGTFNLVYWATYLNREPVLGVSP

[15] = molecular target: T2, Gamma-aminobutyric acid receptor subunit rho-1; assay: Agonist activity at human GABAA rho1 receptor expressed in TSA201 cells after 1 min by FLIPR assay relative to GABA; type: cell-based; procedure, shortened: as §3
[16] = molecular target: GABA A receptor alpha-3/beta-2/gamma-2 (Homo sapiens) (UniProt P47870+P18507+P34903); assay: Agonist activity at human GABAA alpha3beta2gamma2S receptor expressed in TSA201 cells after 1 min by FLIPR assay relative to GABA; type: cell-based
Procedure, shortened: as §2, with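 “°C. Fluorescence (ex 530/em 560 nm) read before and up to 1 min after agonist addition. ΔFU concentration-response curves; duplicate, ≥3 experiments.” for “°C.”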

[17] = molecular target: T1, GABA-A receptor; alpha-1/beta-2/gamma-2 (Homo sapiens); assay: Agonist activity at human GABAA alpha1beta2gamma2S receptor expressed in TSA201 cells at 300 to 500 uM after 1 min by FLIPR assay; type: cell-based
[18] = molecular target: T2, Gamma-aminobutyric acid receptor subunit rho-1; assay: Agonist activity at human GABAA rho1 receptor expressed in TSA201 cells at 300 to 500 uM after 1 min by FLIPR assay; type: cell-based

Compound	Ki [1] [µM]	Activity [3]	Rmax [4] [%]	EC50 [12] [µM]	pKi [1]	EC50 [8] [µM]	EC50 [10] [µM]	further results
Cc1c(O)noc1CN	54	inactive	–	–	4.28	–	–	Activity [2]: inactive
CCc1nn(O)cc1CN	94	–	–	–	4.03	> 500	> 500	–
NCc1cn(O)nc1CCc1ccncc1	> 100	–	–	–	–	–	–	–
NCc1cn(O)nc1-c1cccc(-c2ccccc2)c1	17	–	–	–	4.81	> 500	> 500	Activity [17]: inactive; Activity [18]: inactive

Continued, in another order:

Ki [1] [µM]	Activity [3]	Rmax [4] [%]	EC50 [12] [µM]	Compound	pKi [1]	EC50 [8] [µM]	EC50 [10] [µM]	further results
> 100	–	–	–	NCc1cn(O)nc1Cc1ccccc1	–	–	–	–
0.22	–	69	19	NCc1cnn(O)c1	6.68	13	3.1	EC50 [5]: 55 µM; EC50 [6]: 5.6 µM; Rmax [7]: 77%; EC50 ([9]; read-out: EC50): 0.78 µM; EC50 ([9]; read-out: pEC50 (converted)): 0.794 µM; Rmax (TSA201): 77%; Rmax [11]: 70%; Rmax [13]: 77%; EC50 [14]: 4.5 µM; Rmax [15]: 77%; Rmax [16]: 77%
> 100	–	–	–	Cc1nn(O)c(C)c1CN	–	–	–	–
2.8	inactive	> 23	> 100	NCc1cnn(O)c1Br	5.56	–	–	–
0.63	inactive	> 72	> 30	NCc1cnn(O)c1Cl	6.2	29	> 500	–
> 100	–	–	–	On1ncc2c1CCNC2	–	–	–	–
